Data from ChEMBL document CHEMBL1123617, “Antipsychotic activity of substituted gamma-carbolines” (J Med Chem, 1987).
Values belong to the molecule of their own block, whether it stands above or below them.

Experiments:
[1] = molecular target: T1, Serotonin 2 (5-HT2) receptor (Rattus norvegicus, UniProt P30994+P08909+P14842); assay: In vitro 5-hydroxytryptamine 2 receptor affinity by using [3H]spiperone as the radioligand in rat cortical tissue.; value may range from 140 to 980
Rattus norvegicus [2] = assay: Potential antipsychotic activity was assessed by measuring the ability to block the conditioned avoidance response(CAR) in rats on oral administration; value may range from 10 to 34; assay type: functional
How it was run: (§1)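 Each session had 60 trials, with a control session before every drug run. Trials with no avoidance response (avoidance block) were summed over rats at each dose and expressed as a percentage of total trials. Control avoidance was set at 100%. The dose giving 50% block (AB50) was fitted by least squares.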

[3] = molecular target: T1, Serotonin 2 (5-HT2) receptor; assay: In vitro 5-hydroxytryptamine 2 receptor affinity by using [3H]spiperone as the radioligand in rat cortical tissue; value may range from 23 to 187
Rattus norvegicus [4] = assay: Potential antipsychotic activity was assessed by measuring the ability to block the conditioned avoidance response(CAR) in rats on oral administration; value may range from 6 to 63; assay type: functional; how it was run: as §1
Rattus norvegicus [5] = assay: Potential antipsychotic activity was assessed by measuring the ability to block the conditioned avoidance response(CAR) in rats on oral administration; value may range from 30 to 62; assay type: functional; how it was run: as §1
[6] = molecular target: T1, Serotonin 2 (5-HT2) receptor; assay: In vitro 5-hydroxytryptamine 2 receptor affinity by using [3H]spiperone as the radioligand in rat cortical tissue.
D(2) dopamine receptor [7] = molecular target: T2, D(2) dopamine receptor (Rattus norvegicus, UniProt P61169); assay: In vitro Dopamine receptor D2 affinity by using [3H]spiperone as the radioligand in rat limbic system at 1 uM concentration of compound; value may range from 14 to 22; assay type: tissue-based
T2 sequence (P61169 whole entry): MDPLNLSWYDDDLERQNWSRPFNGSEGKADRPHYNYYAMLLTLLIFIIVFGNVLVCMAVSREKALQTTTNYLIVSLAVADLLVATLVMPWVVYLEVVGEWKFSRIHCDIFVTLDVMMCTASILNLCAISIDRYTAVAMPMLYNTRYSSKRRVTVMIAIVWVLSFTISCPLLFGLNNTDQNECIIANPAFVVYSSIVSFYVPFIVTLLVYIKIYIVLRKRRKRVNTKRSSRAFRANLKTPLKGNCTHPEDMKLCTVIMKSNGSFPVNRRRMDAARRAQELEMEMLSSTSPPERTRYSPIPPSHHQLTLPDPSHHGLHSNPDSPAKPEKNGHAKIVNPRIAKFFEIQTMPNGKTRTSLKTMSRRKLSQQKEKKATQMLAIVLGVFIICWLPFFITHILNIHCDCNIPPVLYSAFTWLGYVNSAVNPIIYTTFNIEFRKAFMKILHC

[8] = molecular target: T1, Serotonin 2 (5-HT2) receptor; assay: In vitro 5-hydroxytryptamine 2 receptor affinity by using [3H]-Spiperone as the radioligand in rat cortical tissue; value may range from 12 to 66
D(2) dopamine receptor [9] = molecular target: T2, D(2) dopamine receptor; assay: In vitro Dopamine receptor D2 affinity by using [3H]spiperone as the radioligand in rat limbic system at 1 uM concentration of compound; value may range from […]; assay type: tissue-based
Rattus norvegicus [10] = assay: Potential antipsychotic activity was assessed by measuring the ability to block the conditioned avoidance response(CAR) in rats on oral administration.; assay type: functional
D(2) dopamine receptor [11] = molecular target: T2, D(2) dopamine receptor; assay: In vitro Dopamine receptor D2 affinity by using [3H]spiperone as the radioligand in rat limbic system at 1 uM concentration of compound; value may range from 1 to 2; assay type: tissue-based
[12] = molecular target: D(2) dopamine receptor (Rattus norvegicus) (UniProt P61169); assay: (§2) In vitro Dopamine receptor D2 affinity by using [3H]spiperone as the radioligand in rat limbic system at 1 uM concentration of compound; assay type: tissue-based
D(2) dopamine receptor (Rattus norvegicus), sequence (P61169 whole entry): as above

[13] = molecular target: T1, Serotonin 2 (5-HT2) receptor; assay: In vitro 5-hydroxytryptamine 2 receptor affinity by using [3H]spiperone as the radioligand in rat cortical tissue; value may range from 165 to 263
Rattus norvegicus [14] = assay: Potential antipsychotic activity was assessed by measuring the ability to block the conditioned avoidance response(CAR) in rats on oral administration; value may range from 11 to 81; assay type: functional; how it was run: as §1
Mus musculus [15] = assay: Ability to inhibit apomorphine (APO) induced stereotyped behavior in mice by intraperitoneal administration of compound; value may range from 7 to 18; assay type: functional; details: ip
How it was run: (§3)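 Male CF-1 mice (20–25 g), acclimated at least 3 days, were given compound ip in 0.25% Tween 80 at 1, 10, 30 and 60 mg/kg (six mice per dose), alongside a concurrent vehicle group. Apomorphine 1 mg/kg sc was given 30 min later. Scoring at 5 min: stereotypy (sniffing-licking-gnawing) 0/1; climbing 0–2.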

[16] = molecular target: T1, Serotonin 2 (5-HT2) receptor; assay: In vitro 5-hydroxytryptamine 2 receptor affinity by using [3H]spiperone as the radioligand in rat cortical tissue.; value may range from 76 to 299
D(2) dopamine receptor [17] = molecular target: T2, D(2) dopamine receptor; assay: In vitro Dopamine receptor D2 affinity by using [3H]spiperone as the radioligand in rat limbic system at 1 uM concentration of compound; value may range from 84 to 130; assay type: tissue-based
Rattus norvegicus [18] = assay: Potential antipsychotic activity was assessed by measuring the ability to block the conditioned avoidance response(CAR) in rats on oral administration; value may range from 10 to 31; assay type: functional; how it was run: as §1
Mus musculus [19] = assay: Ability to inhibit apomorphine (APO) induced climbing behavior in mice by intraperitoneal administration of compound; value may range from 1 to 13; assay type: functional; details: ip; how it was run: as §3
D(2) dopamine receptor [20] = molecular target: T2, D(2) dopamine receptor; assay: as §2; assay type: tissue-based
D(2) dopamine receptor [21] = molecular target: T2, D(2) dopamine receptor; assay: In vitro Dopamine receptor D2 affinity by using [3H]spiperone as the radioligand in rat limbic system at 1 uM concentration of compound; value may range from 20 to 130; assay type: tissue-based
D(2) dopamine receptor [22] = molecular target: T2, D(2) dopamine receptor; assay: In vitro Dopamine receptor D2 affinity by using [3H]-Spiperone as the radioligand in rat limbic system at 1 uM concentration of compound; value may range from 4 to 15; assay type: tissue-based

- Ki [1]: 480 nM
Compound: Cl.Fc1ccc2[nH]c3c(c2c1)CN(CCCCc1ccncc1)CC3
- AB50 (Rattus norvegicus [2]): 15 mg/kg

- Ki [3]: 55 nM
Compound: Cl.Fc1ccc(-n2c3c(c4cc(F)ccc42)CN(CCc2ccncc2)CC3)cc1
- AB50 (Rattus norvegicus [4]): 16 mg/kg

- Ki (D(2) dopamine receptor [7]): 18 nM
Compound: Fc1ccc(C(CCCN2CCc3[nH]c4ccc(F)cc4c3C2)c2ccc(F)cc2)cc1

- Ki (D(2) dopamine receptor [11]): 1 nM
Compound: Fc1ccc(-n2c3c(c4cc(F)ccc42)CN(CCCCc2ccnc4ccccc24)CC3)cc1

- Ki [13]: 211 nM
Compound: Cl.Fc1ccc2[nH]c3c(c2c1)CN(CCc1ccncc1)CC3 [CARVOTROLINE HYDROCHLORIDE]
- AB50 (Rattus norvegicus [14]): 23 mg/kg

- Ki (D(2) dopamine receptor [22]): 7 nM
Compound: Fc1ccc(-n2c3c(c4cc(F)ccc42)CN(CCCCc2ccncc2)CC3)cc1

Further lines, the molecule ahead of its results:

Compound: C[C@@H]1CN(CCCn2c3ccccc3c3ccccc32)C[C@H](C)N1 [RIMCAZOLE]
- AB50 (Rattus norvegicus [5]): 39 mg/kg
- IC50 [6]: > 0.00005 M

Compound: Cl.Clc1ccc2[nH]c3c(c2c1)CN(CCCc1cccnc1)CC3
- Ki [8]: 28 nM
- Ki (D(2) dopamine receptor [9]): 126 nM
- AB50 (Rattus norvegicus [10]): >40 mg/kg

Compound: c1ccc(CCN2CCc3[nH]c4ccccc4c3C2)nc1
- inhibition [12]: 33%

Compound: Cl.Clc1ccc2[nH]c3c(c2c1)CN(CCc1ccc2ccccc2n1)CC3
- AB50 (Rattus norvegicus [10]): >40 mg/kg

Compound: Cl.Fc1ccc2[nH]c3c(c2c1)CN(CCCc1cccnc1)CC3 [GEVOTROLINE HYDROCHLORIDE]
- ED50 (Mus musculus [15]): 11 mg/kg
- Ki [16]: 136 nM
- Ki (D(2) dopamine receptor [17]): 104 nM
- AB50 (Rattus norvegicus [18]): 14 mg/kg
- ED50 (Mus musculus [19]): 4 mg/kg

Compound: Cl.Fc1ccc2[nH]c3c(c2c1)CN(CCc1cnccn1)CC3
- Ki (D(2) dopamine receptor [20]): 63 nM
- AB50 (Rattus norvegicus [10]): >40 mg/kg

Compound: c1cnc(N2CCN(CCCN3CCc4[nH]c5ccccc5c4C3)CC2)nc1
- Ki (D(2) dopamine receptor [21]): 60 nM
